Calls of active or inactive are those of the source. The rule behind the calls is not given here.
Legend:
THP-1 [1] = experiment: Immunomodulatory effect in human THP1 cells assessed as increase in LPS-induced TNF-alpha release at 20.2 uM after 24 hrs by sandwich ELISA relative to LPS; format: functional
In short: (§1)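 THP-1 cells at 10⁶ cells/ml in RPMI 1640 with 10% heat-inactivated FCS. Co-incubated 24 h with compound (0.2–200 µM) plus E. coli 0127:B8 LPS 1 ng/ml, DMSO vehicle ≤0.2% final. TNF-α in supernatant expressed as % of LPS-induced release, mean ± SD of 6 samples.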

THP-1 [2] = experiment: Immunomodulatory effect in human THP1 cells assessed as increase in LPS-induced TNF-alpha release at 0.2 uM after 24 hrs by sandwich ELISA relative to LPS; format: functional; in short: as §1
THP-1 [3] = experiment: Immunomodulatory effect in human THP1 cells assessed as increase in LPS-induced TNF-alpha release at 2 uM after 24 hrs by sandwich ELISA relative to LPS; format: functional; in short: as §1
THP-1 [4] = experiment: Immunomodulatory effect in human THP1 cells assessed as increase in LPS-induced TNF-alpha release at 200 uM after 24 hrs by sandwich ELISA relative to LPS; format: functional; in short: as §1
THP-1 [5] = experiment: Immunomodulatory effect in human THP1 cells assessed as increase in LPS-induced TNF-alpha release after 24 hrs by sandwich ELISA relative to LPS; format: functional, cell-based; in short: as §1
PBMC [6] = experiment: Immunomodulatory effect in human PBMC cells assessed as increase in LPS-induced TNF-alpha release at 20.2 uM after 24 hrs by sandwich ELISA; format: functional, cell-based
THP-1 [7] = experiment: Cytotoxicity against human THP1 cells assessed as LDH release at 20.2 uM; format: cell-based; conditions: thp-1, 20.2 µM
In short: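 LDH leakage into the medium used as the cytotoxicity read-out, taken at the highest concentration tested.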

PBMC [8] = experiment: Cytotoxicity against human PBMC assessed as LDH release at 20.2 uM; format: cell-based
THP-1 [9] = experiment: Toxicity in human THP1 cells assessed TNF-alpha release at 20.2 uM after 24 hrs by sandwich ELISA; format: cell-based; conditions: thp-1, 24 h
In short: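 THP-1 in supplemented RPMI 1640 co-incubated 24 h with 20.2 µM compound and 1 ng/ml LPS, DMSO ≤0.2%. TNF-α release expressed as % of the LPS-only response, mean ± SD of 6 samples, Mann-Whitney U test.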

THP-1 [10] = experiment: Toxicity in human THP1 cells assessed TNF-alpha release at 20.2 uM after 3 to 24 hrs by sandwich ELISA; format: cell-based; conditions: thp-1, 20.2 µM
In short: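 Time course in THP-1 cells, with release sampled at 3, 8 and 24 h. Cells co-incubated with test agent and 1 ng/ml LPS. Co-incubation was compared with preincubation.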

## CC(=O)N[C@H]1C(O)O[C@H](CO)[C@@H](O)[C@@H]1O[C@H](C)C(=O)N[C@@H](C)C(=O)N[C@H](CCC(=O)O)C(N)=O (stereo not given in full) [MURAMYL DIPEPTIDE]
THP-1 [1]
  Activity: 187.4%
THP-1 [2]
  Activity: 108%
THP-1 [3]
  Activity: 171.8%
THP-1 [4]
  Activity: 306.8%
THP-1 [5]
  Activity: Dose-dependent effect
PBMC [6]
  Activity: Active
THP-1 [7]
  Activity: Non-toxic
PBMC [8]
  Activity: Non-toxic
THP-1 [9]
  Activity: Non-toxic
THP-1 [10]
  Activity: Non-toxic
